In ChEMBL document CHEMBL2057141, “Imidazolopiperazines: lead optimization of the second-generation antimalarial agents” (J Med Chem, 2012):

Tests used:
Plasmodium falciparum [1] = assay: Antimalarial activity against Plasmodium falciparum W2 after 72 hrs by SYBR green fluorescence assay; assay type: functional, organism-based; conditions: W2, 72 h
Method in brief: (§1)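 P. falciparum grown in O+ erythrocytes, screened in medium without human serum plus 0.5% Albumax II. Twelve-point half-log dilutions up to 10 μM final. 0.3% parasitemia, 2.5% hematocrit; 72 h at 37 °C under low-oxygen gas. Lysis buffer with SYBR Green added, 24 h at 25 °C, fluorescence read at 485/530 nm.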

Plasmodium falciparum [2] = assay: Antimalarial activity against Plasmodium falciparum 3D7 after 72 hrs by SYBR green fluorescence assay; assay type: functional, organism-based; conditions: 3D7, 72 h; method in brief: as §1
Plasmodium berghei [3] = assay: Antimalarial activity against Plasmodium berghei ANKA expressing GFP infected in NMRI mouse assessed as reduction of parasite level in blood at 30 mg/kg, po administered 24 hrs post infection qd for 3 days measured after 96 hrs post infection by flow cytometry; assay type: functional; design: scale not given: the % may be the effect or the level left
Method in brief: (§2)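 Female NMRI mice (20–22 g, n=3) are infected i.v. with 2×10^7 P. berghei GFP ANKA-infected erythrocytes. Oral compound in 75% PEG300/25% D5W is given at 10 mL/kg, once at 24 h or daily at 24/48/72 h post-infection. Parasitemia is read by flow cytometry at 72 h (single dose) or 96 h (triple dose). Activity is % reduction of mean parasitemia versus untreated controls.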

Plasmodium berghei [4] = assay: Antimalarial activity against Plasmodium berghei ANKA expressing GFP infected in NMRI mouse assessed as increase of mouse survival at 30 mg/kg, po administered 24 hrs post infection qd for 3 days (reference value: 6 to 7 days); assay type: functional
Plasmodium berghei [5] = assay: Antimalarial activity against Plasmodium berghei ANKA expressing GFP infected in NMRI mouse assessed as reduction of parasite level in blood at 100 mg/kg, po administered 24 hrs post infection measured after 72 hrs post infection by flow cytometry; assay type: functional; design: scale not given: the % may be the effect or the level left; method in brief: as §2
Plasmodium berghei [6] = assay: Antimalarial activity against Plasmodium berghei ANKA expressing GFP infected in NMRI mouse assessed as increase of mouse survival at 100 mg/kg, po administered 24 hrs post infection (reference value: 6 to 7 days); assay type: functional
Plasmodium berghei [7] = assay: Antimalarial activity against Plasmodium berghei ANKA expressing GFP infected in NMRI mouse assessed as increase of mouse survival at 30 mg/kg, po administered 24 hrs post infection (reference value: 6 to 7 days); assay type: functional
Plasmodium berghei [8] = assay: Antimalarial activity against Plasmodium berghei ANKA expressing GFP infected in NMRI mouse assessed as reduction of parasite level in blood at 30 mg/kg, po administered 24 hrs post infection measured after 72 hrs post infection by flow cytometry; assay type: functional; design: scale not given: the % may be the effect or the level left; method in brief: as §2
Mus musculus [9] = assay: AUC (0 to 24 hrs) in Balb/c mouse at 20 mg/kg, po; assay type: ADME, organism-based, Plasma; design: time < 24 hr, dose 20 mg/kg, route oral; conditions: in vivo
Method in brief: (§3)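 Male Balb/c mice (n = 3 per group). Compound as a 2.5 mg/mL solution in PEG300/D5W 3:1, filtered. Given by lateral tail vein at 5 mg/kg (2 mL/kg) or orally at 20 mg/kg (8 mL/kg). Six serial 50 μL retro-orbital blood samples to 24 h, heparinized plasma. Plasma extracted with acetonitrile:methanol 3:1 with internal standard, LC-MS/MS. Noncompartmental analysis; F = AUCpo×dose_iv/AUCiv×dose_po.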

Mus musculus [10] = assay: AUC (0 to 24 hrs) in Balb/c mouse at 5 mg/kg, iv; assay type: ADME, organism-based, Plasma; design: time < 24 hr, dose 5 mg/kg, route intravenous; conditions: in vivo; method in brief: as §3
[11] = Permeability of the compound by PAMPA; assay type: ADME
Method in brief: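 PAMPA in 96-well filter plates. Permeated compound quantified by UV absorbance at 260–290 nm. Reported as percentage absorbed.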

Rattus norvegicus = assay: Cmax in Wistar rat at 10 mg/kg, po; assay type: ADME, organism-based; design: dose 10 mg/kg, route oral; conditions: in vivo, BLD = below limit of detection
Method in brief: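 Rat snapshot PK: two Wistar rats dosed orally at 10 mg/kg, formulated at 2.5 mg/mL in 75% PEG300/25% D5W. Blood (100 μL) taken at 0.5, 1, 3 and 5 h post dose. Plasma pooled by sampling time, then analysed by LC-MS/MS.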

[12] = Cmax in Balb/c mouse at 20 mg/kg, po; assay type: ADME, organism-based; design: dose 20 mg/kg, route oral; conditions: in vivo; method in brief: as §3
Mus musculus [13] = assay: Oral bioavailability in Balb/c mouse at 20 mg/kg; assay type: ADME, organism-based; conditions: in vivo; method in brief: as §3
[14] = Half life in Balb/c mouse at 20 mg/kg, po; assay type: ADME, organism-based; design: dose 20 mg/kg, route oral; conditions: in vivo; method in brief: as §3
[15] = Apparent permeability across basolateral to apical side in human Caco2 cells by LC/MS analysis; assay type: ADME, cell-based; conditions: Caco-2
Method in brief: (§4)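 Caco-2 monolayers in 96-well format. Compound measured in apical and basolateral chambers by LC/MS, giving Papp in the A–B and B–A directions. Values reported in cm/s × 10⁶.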

[16] = Tmax in Balb/c mouse at 20 mg/kg, po; assay type: ADME, organism-based; design: dose 20 mg/kg, route oral; conditions: in vivo; method in brief: as §3
[17] = Apparent permeability across apical to basolateral side in human Caco2 cells by LC/MS analysis; assay type: ADME, cell-based; conditions: Caco-2; method in brief: as §4
[18] = Half life in Balb/c mouse at 5 mg/kg, iv; assay type: ADME, organism-based; design: dose 5 mg/kg, route intravenous; conditions: in vivo; method in brief: as §3
[19] = Volume of distribution in Balb/c mouse at 5 mg/kg, iv; assay type: ADME, organism-based; design: dose 5 mg/kg, route intravenous; conditions: in vivo; method in brief: as §3
[20] = Clearance in Balb/c mouse plasma at 5 mg/kg, iv; assay type: ADME, organism-based; design: dose 5 mg/kg, route intravenous; method in brief: as §3
Plasmodium berghei [21] = assay: Antimalarial activity against Plasmodium berghei ANKA expressing GFP infected in po dosed NMRI mouse assessed as reduction of parasite level in blood administered 24 hrs post infection measured after 72 hrs post infection by flow cytometry; assay type: functional
[22] = Metabolic stability in mouse liver microsomes assessed as hepatic extraction ratio by LC/MS/MS analysis in presence of CYP; assay type: ADME, Microsome
Method in brief: (§5)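 Liver microsomes (human, mouse, rat). Compound depletion followed by LC/MS/MS. Loss of parent used to derive in vitro half-life and hepatic extraction ratio.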

[23] = Metabolic stability in mouse liver microsomes assessed as hepatic extraction ratio by LC/MS/MS analysis; assay type: ADME, Microsome; method in brief: as §5
[24] = Metabolic stability in rat liver microsomes assessed as hepatic extraction ratio by LC/MS/MS analysis in presence of CYP; assay type: ADME, Microsome; method in brief: as §5
[25] = Metabolic stability in human liver microsomes assessed as hepatic extraction ratio by LC/MS/MS analysis in presence of CYP; assay type: ADME, Microsome; method in brief: as §5

SMILES: CC1(C)Cn2c(nc(-c3ccc(F)cc3)c2Nc2ccc(F)cc2)CN1C(=O)CN
- EC50 (Plasmodium falciparum [1]): 111 nM
- EC50 (Plasmodium falciparum [2]): 82 nM

SMILES: CCN(CC)CCCC(C)Nc1ccnc2cc(Cl)ccc12 (configuration not stated) [CHLOROQUINE]
- Activity (Plasmodium berghei [3]): 99.8%
- Survival (Plasmodium berghei [4]): 13.6 days
- Activity (Plasmodium berghei [5]): 99.6%
- Survival (Plasmodium berghei [6]): 12.5 days
- Survival (Plasmodium berghei [7]): 9 days
- Activity (Plasmodium berghei [8]): 99.5%

SMILES: CC(C)(N)C(=O)N1CCn2c(nc(-c3ccc(F)cc3)c2Nc2ccc(F)cc2)C1
- EC50 (Plasmodium falciparum [1]): 25 nM
- AUC (Mus musculus [9]): 17.894 µM·h
- EC50 (Plasmodium falciparum [2]): 20 nM
- AUC (Mus musculus [10]): 3.442 µM·h
- permeability [11]: 81%

SMILES: C[C@H]1c2nc(-c3ccc(F)cc3)c(Nc3ccc(F)c(Cl)c3)n2CCN1C(=O)CN
- EC50 (Plasmodium falciparum [1]): 24 nM
- EC50 (Plasmodium falciparum [2]): 29 nM

SMILES: Cc1ccc(Nc2c(-c3ccc(F)cc3)nc3n2CCN(C(=O)C(C)(C)N)C3(C)C)cc1
- Cmax (Rattus norvegicus): BLD
- EC50 (Plasmodium falciparum [1]): 4 nM
- Cmax [12]: 1640 nM
- F (Mus musculus [13]): 107%
- half-life [14]: 14.5 h
- Papp B→A [15]: 2.37 ×10⁻⁶ cm/s
- Tmax [16]: 1 h
- Survival (Plasmodium berghei [6]): 16.7 days
- Survival (Plasmodium berghei [7]): 15.3 days
- Papp A→B [17]: 3.5 ×10⁻⁶ cm/s
- half-life [18]: 18 h
- Vd [19]: 7.5 L/kg
- AUC (Mus musculus [9]): 32.409 µM·h
- EC50 (Plasmodium falciparum [2]): 2 nM
- AUC (Mus musculus [10]): 7.607 µM·h
- permeability [11]: 99.5%
- clearance [20]: 36.1 mL/min/kg

SMILES: CC1(C)CN(C(=O)CN)Cc2nc(-c3ccc(F)cc3)c(Nc3ccc(F)cc3)n21
- EC50 (Plasmodium falciparum [1]): 76 nM
- EC50 (Plasmodium falciparum [2]): 80 nM

SMILES: CC(C)[C@H]1c2nc(-c3ccc(F)cc3)c(Nc3ccc(F)c(Cl)c3)n2CCN1C(=O)CN
- EC50 (Plasmodium falciparum [1]): 470 nM
- EC50 (Plasmodium falciparum [2]): 343 nM

SMILES: CC1(C)c2nc(-c3ccc(F)cc3)c(Nc3ccc(F)c(Cl)c3)n2CCN1C(=O)CN
- EC50 (Plasmodium falciparum [1]): 24 nM
- EC50 (Plasmodium falciparum [2]): 27 nM

SMILES: CC(C)(N)C(=O)N1CCn2c(nc(-c3ccc(F)cc3)c2Nc2ccc(F)c(F)c2)C1
- ED99 (Plasmodium berghei [21]): 26.5 mg/kg

SMILES: Cc1ccc(Nc2c(-c3ccc(F)cc3)nc3n2CC(=O)NC3(C)C)cc1
- EC50 (Plasmodium falciparum [1]): 136 nM
- hepatic extraction ratio [22]: 0.72
- hepatic extraction ratio [23]: 0.72
- EC50 (Plasmodium falciparum [2]): 138 nM

SMILES: Cc1ccc(Nc2c(-c3ccc(F)cc3)nc3n2CCNC3(C)C)cc1
- EC50 (Plasmodium falciparum [1]): 13 nM
- Papp B→A [15]: 6.96 ×10⁻⁶ cm/s
- hepatic extraction ratio [22]: 0.87
- Papp A→B [17]: 15.6 ×10⁻⁶ cm/s
- hepatic extraction ratio [24]: 0.93
- hepatic extraction ratio [23]: 0.77
- EC50 (Plasmodium falciparum [2]): 13 nM
- permeability [11]: 99.9%
- hepatic extraction ratio [25]: 0.88
